From ChEMBL document CHEMBL5724801, “EUbOPEN Chemogenomics Library - Multiplex” (2024)
Several values for one entry are separate records, joined by “and”; a condition that tells them apart may be missing. Equal entries are not always repeated.

System: U2OS
Assay: Multiplex assay against U2OS
Type: toxicity, cell-based
Conditions: human
In short: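 Values for tubulin, mitochondrial-mass and membrane-permeability phenotypes are per cents of cells with healthy nuclei. These cells were identified by CellPathfinder machine-learning gating of live cells that had been stained at seeding with Hoechst33342, BioTracker Green Microtubule Cytoskeleton Dye, MitoTracker Red and Annexin V Alexa Fluor 680 and imaged on a CQ1 microscope at 37°C and 5% CO2 after compound addition. The gating first set Hoechst high-intensity objects apart from normal cells, then split normal cells into healthy, pyknosed or fragmented nuclei, and pyknosed cells into mitotic or apoptotic.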

[1] = 12 h, 1 µM, compound concentration 1 uM
[2] = 12 h, 10 µM, compound concentration 10 uM
[3] = 24 h, 1 µM, compound concentration 1 uM
[4] = 24 h, 10 µM, compound concentration 10 uM
[5] = 48 h, 1 µM, compound concentration 1 uM
[6] = 48 h, 10 µM, compound concentration 10 uM

C=CC(=O)N1CCC[C@@H](n2nc(C(=O)Nc3ccc(CC(=O)N(C)C)c(C)c3C)c3c(N)ncnc32)C1
Population Apoptotic (%) [1]: 31.58% and 48.15% | Population Fragmented Nuclei (%) [1]: 2.15% and 3.28% | Population Healthy Nuclei (%) [1]: 88.76% and 81.97% | Population Hoechst High Intensity Objects (%) [1]: 0% | Population Membrane Permeable-Phenotype (%) [1]: 1.08% and 0.67% | Population Mitochondria Different-Phenotype (%) [1]: 0.54% and 8.67% | Population Mitotic Cells (%) [1]: 68.42% and 51.85% | Population Normal (%) [1]: 100% | Population Pyknosed Nuclei (%) [1]: 9.09% and 14.75% | Population Tubulin-Different-Phenotype (%) [1]: 1.08% and 0% | Total Cell Count [1]: 418 and 183 | Population Apoptotic (%) [2]: 42.86% and 45.45% | Population Fragmented Nuclei (%) [2]: 1.65% and 3.24% | Population Healthy Nuclei (%) [2]: 88.47% and 84.86% | Population Hoechst High Intensity Objects (%) [2]: 0.23% and 0% | Population Mitotic Cells (%) [2]: 57.14% and 54.55% | Population Normal (%) [2]: 99.77% and 100% | Population Pyknosed Nuclei (%) [2]: 9.88% and 11.89% | Population Tubulin-Different-Phenotype (%) [2]: 0.27% and 3.82% | Total Cell Count [2]: 426 and 185 | Population Apoptotic (%) [3]: 37.21% and 57.14% | Population Fragmented Nuclei (%) [3]: 1.84% and 1.69% | Population Healthy Nuclei (%) [3]: 90.24% and 83.47% | Population Hoechst High Intensity Objects (%) [3]: 0.18% and 0% | Population Membrane Permeable-Phenotype (%) [3]: 0.41% and 2.54% | Population Mitochondria Different-Phenotype (%) [3]: 0.41% and 6.6% | Population Mitotic Cells (%) [3]: 62.79% and 42.86% | Population Normal (%) [3]: 99.82% and 100% | Population Pyknosed Nuclei (%) [3]: 7.92% and 14.83% | Population Tubulin-Different-Phenotype (%) [3]: 1.02% and 0% | Total Cell Count [3]: 544 and 236 | Population Apoptotic (%) [4]: 57.14% and 50% | Population Fragmented Nuclei (%) [4]: 2.56% and 2.27% | Population Healthy Nuclei (%) [4]: 87.18% and 86.82% | Population Hoechst High Intensity Objects (%) [4]: 0% | Population Membrane Permeable-Phenotype (%) [4]: 1.47% and 8.38% | Population Mitotic Cells (%) [4]: 42.86% and 50% | Population Normal (%) [4]: 100% | Population Pyknosed Nuclei (%) [4]: 10.26% and 10.91% | Population Tubulin-Different-Phenotype (%) [4]: 0.84% and 2.62% | Total Cell Count [4]: 546 and 220 | Population Apoptotic (%) [5]: 38.38% and 67.35% | Population Fragmented Nuclei (%) [5]: 2.8% and 4.6% | Population Healthy Nuclei (%) [5]: 87.64% and 82.86% | Population Hoechst High Intensity Objects (%) [5]: 0% | Population Membrane Permeable-Phenotype (%) [5]: 0.66% and 2.16% | Population Mitochondria Different-Phenotype (%) [5]: 0.11% and 7.41% | Population Mitotic Cells (%) [5]: 61.62% and 32.65% | Population Normal (%) [5]: 100% | Population Pyknosed Nuclei (%) [5]: 9.56% and 12.53% | Population Tubulin-Different-Phenotype (%) [5]: 0.66% and 0.31% | Total Cell Count [5]: 1036 and 391 | Population Apoptotic (%) [6]: 50.48% and 54.35% | Population Fragmented Nuclei (%) [6]: 1.98% and 2.5% | Population Healthy Nuclei (%) [6]: 87.11% and 83.12% | Population Hoechst High Intensity Objects (%) [6]: 0.1% and 0.31% | Population Membrane Permeable-Phenotype (%) [6]: 1.07% and 3.01% | Population Mitochondria Different-Phenotype (%) [6]: 0.12% and 6.02% | Population Mitotic Cells (%) [6]: 49.52% and 45.65% | Population Normal (%) [6]: 99.9% and 99.69% | Population Pyknosed Nuclei (%) [6]: 10.91% and 14.37% | Population Tubulin-Different-Phenotype (%) [6]: 0.95% and 1.5% | Total Cell Count [6]: 963 and 321

CCCn1c(=O)c2[nH]c(C3CCCC3)nc2n(CCC)c1=O [1,3-DIPROPYL-8-CYCLOPENTYLXANTHINE [DPCPX]]
Population Apoptotic (%) [1]: 87% and 93% | Population Fragmented Nuclei (%) [1]: 25% and 15% | Population Healthy Nuclei (%) [1]: 64% and 72% | Population Hoechst High Intensity Objects (%) [1]: 1% and 0% | Population Membrane Permeable-Phenotype (%) [1]: 1% and 7% | Population Mitochondria Different-Phenotype (%) [1]: 3% and 4% | Population Mitotic Cells (%) [1]: 12% and 6% | Population Normal (%) [1]: 98% and 100% | Population Pyknosed Nuclei (%) [1]: 9% and 12% | Population Tubulin-Different-Phenotype (%) [1]: 1% and 5% | Total Cell Count [1]: 250 and 125 | Population Apoptotic (%) [2]: 68% and 100% | Population Fragmented Nuclei (%) [2]: 30% and 21% | Population Healthy Nuclei (%) [2]: 60% and 69% | Population Hoechst High Intensity Objects (%) [2]: 2% and 3% | Population Membrane Permeable-Phenotype (%) [2]: 5% and 6% | Population Mitochondria Different-Phenotype (%) [2]: 1% and 9% | Population Normal (%) [2]: 97% and 96% | Population Pyknosed Nuclei (%) [2]: 9% and 8% | Population Tubulin-Different-Phenotype (%) [2]: 3% | Total Cell Count [2]: 206 and 96 | Population Apoptotic (%) [3]: 83% and 87% | Population Fragmented Nuclei (%) [3]: 24% and 13% | Population Healthy Nuclei (%) [3]: 68% and 74% | Population Hoechst High Intensity Objects (%) [3]: 3% and 2% | Population Membrane Permeable-Phenotype (%) [3]: 5% and 8% | Population Mitochondria Different-Phenotype (%) [3]: 3% | Population Mitotic Cells (%) [3]: 16% and 12% | Population Normal (%) [3]: 96% and 97% | Population Pyknosed Nuclei (%) [3]: 7% and 11% | Population Tubulin-Different-Phenotype (%) [3]: 4% | Total Cell Count [3]: 261 and 138 | Population Apoptotic (%) [4]: 89% and 100% | Population Fragmented Nuclei (%) [4]: 27% and 21% | Population Healthy Nuclei (%) [4]: 64% and 71% | Population Hoechst High Intensity Objects (%) [4]: 2% and 4% | Population Membrane Permeable-Phenotype (%) [4]: 7% and 3% | Population Mitochondria Different-Phenotype (%) [4]: 0% and 3% | Population Mitotic Cells (%) [4]: 10% and 0% | Population Normal (%) [4]: 97% and 95% | Population Pyknosed Nuclei (%) [4]: 8% and 6% | Population Tubulin-Different-Phenotype (%) [4]: 0% | Total Cell Count [4]: 234 and 120 | Population Apoptotic (%) [5]: 86% and 92% | Population Fragmented Nuclei (%) [5]: 20% and 17% | Population Healthy Nuclei (%) [5]: 69% | Population Hoechst High Intensity Objects (%) [5]: 1% and 2% | Population Membrane Permeable-Phenotype (%) [5]: 3% and 8% | Population Mitochondria Different-Phenotype (%) [5]: 1% and 4% | Population Mitotic Cells (%) [5]: 13% and 8% | Population Normal (%) [5]: 98% and 97% | Population Pyknosed Nuclei (%) [5]: 10% and 13% | Population Tubulin-Different-Phenotype (%) [5]: 2% and 3% | Total Cell Count [5]: 364 and 196 | Population Apoptotic (%) [6]: 77% and 100% | Population Fragmented Nuclei (%) [6]: 24% and 19% | Population Healthy Nuclei (%) [6]: 62% and 73% | Population Hoechst High Intensity Objects (%) [6]: 2% and 3% | Population Membrane Permeable-Phenotype (%) [6]: 4% and 5% | Population Mitochondria Different-Phenotype (%) [6]: 1% and 3% | Population Mitotic Cells (%) [6]: 22% and 0% | Population Normal (%) [6]: 97% and 96% | Population Pyknosed Nuclei (%) [6]: 12% and 6% | Population Tubulin-Different-Phenotype (%) [6]: 3% and 0% | Total Cell Count [6]: 322 and 165
